Reference: ChEMBL document CHEMBL3124885, “Discovery of 7-tetrahydropyran-2-yl chromans: β-site amyloid precursor protein cleaving enzyme 1 (BACE1) inhibitors that reduce amyloid β-protein (Aβ) in the central nervous system” (J Med Chem, 2014)

Tests used:
Brain [1] = assay: Fraction unbound in CD-1 mouse brain at 10 mg/kg, po measured at 4 hrs; type: ADME, organism-based; parameters: dose 10 mg/kg, route oral; conditions: in vivo
Outline: (§1)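 Male CD-1 mice, 3 per cohort, dosed 10 mg/kg orally; brains harvested at 1 and 4 h.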

[2] = Clearance in CD-1 mouse liver microsomes at 1 uM after 20 mins by LC-MS/MS analysis in presence of NADPH; type: ADME, Microsome
Outline: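 Compound at 1 μM incubated with mouse liver microsomes for 20 min at 37 °C with NADPH.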

[3] = Dissociation constant, pKa of the compound by parallel capillary electrophoresis method; type: physicochemical
Outline: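 pKa determined by a 24-point parallel capillary electrophoresis method, quantitation by UV absorbance at 229 nm.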

Plasma [4] = assay: Unbound plasma concentration in CD-1 mouse at 3 mg/kg, iv and 10 mg/kg, po measured at 4 hrs; type: ADME, organism-based; conditions: in vivo
Outline: (§2)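 Male CD-1 mice, 3 per cohort, dosed 3 mg/kg iv and 10 mg/kg po; plasma drawn at 1 and 4 h, brains harvested from oral groups only. Formulations varied by compound: 40% PEG 400/10% EtOH/50% H₂O; 30% captisol in H₂O; iv 50 mM citrate in saline (pH 4); po 1% CMC/0.5% Tween/5 mM citrate in H₂O.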

Plasma [5] = assay: Unbound plasma concentration in CD-1 mouse at 3 mg/kg, iv and 10 mg/kg, po measured at 1 hr; type: ADME, organism-based; conditions: in vivo; outline: as §2
Brain [6] = assay: Fraction unbound in CD-1 mouse brain at 10 mg/kg, po measured at 1 hr; type: ADME, organism-based; parameters: dose 10 mg/kg, route oral; conditions: in vivo; outline: as §1
[7] = Ratio of unbound drug level in brain to plasma in CD-1 mouse measured at 1 hr; type: ADME; conditions: for Kp uu at 1 h: CD-1, mouse, read-out: K(p,uu,brain)
Outline: (§3)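 Male CD-1 mice given 10 mg/kg po, 3 per cohort; plasma and brain collected at 1 and 4 h. Free brain/plasma ratio from unbound concentrations; coverage ratio = free brain concentration divided by HEK293 Aβ₁₋₄₀ cell IC50.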

Mus musculus = assay: Hepatic clearance in CD-1 mouse at 3 mg/kg, iv; type: ADME, organism-based, Liver; parameters: dose 3 mg/kg, route intravenous; conditions: in vivo; outline: as §2
[8] = Oral bioavailability in CD-1 mouse at 10 mg/kg; type: ADME, organism-based; conditions: in vivo
[9] = Ratio of unbound drug level in brain to plasma in CD-1 mouse measured at 4 hrs; type: ADME; conditions: for Kp uu at 4 h: CD-1, mouse, read-out: K(p,uu,brain); outline: as §3
[10] = Fraction unbound in Hartley guinea pig brain at 60 mg/kg, po measured at 5 hrs; type: ADME, organism-based, Cavia porcellus; parameters: dose 60 mg/kg, route oral; conditions: in vivo
[11] = Drug uptake in Hartley guinea pig CSF at 60 mg/kg, po measured at 5 hrs; type: ADME, organism-based, Cavia porcellus, Cerebrospinal fluid; parameters: dose 60 mg/kg, route oral; conditions: read-out: Drug uptake
Outline: (§4)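 Male Hartley guinea pigs, oral dosing (CMC/Tween/citrate suspension or PEG/EtOH/H₂O solution), six or eight animals per cohort; CSF drug concentration (nM) measured at each time point.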

[12] = Drug uptake in Hartley guinea pig CSF at 60 mg/kg, po measured at 3 hrs; type: ADME, organism-based, Cavia porcellus, Cerebrospinal fluid; parameters: dose 60 mg/kg, route oral; conditions: read-out: Drug uptake; outline: as §4
[13] = Fraction unbound in Hartley guinea pig brain at 60 mg/kg, po measured at 3 hrs; type: ADME, organism-based, Cavia porcellus; parameters: dose 60 mg/kg, route oral; conditions: in vivo
[14] = Ratio of unbound drug level in brain to plasma in Hartley guinea pig at 60 mg/kg, po measured at 3 hrs; type: ADME, organism-based, Cavia porcellus; parameters: dose 60 mg/kg, route oral; conditions: brain and plasma (unbound), read-out: K(p,uu,brain)
Outline: (§5)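 Male Hartley guinea pigs given single oral doses of 30, 60 or 100 mg/kg in 1% CMC/0.5% Tween/5 mM citrate in H₂O, 6–8 animals per cohort. Plasma, brain and CSF sampled at 1–12 h; free brain to free plasma ratio computed.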

[15] = Unbound plasma concentration in Hartley guinea pig at 60 mg/kg, po measured at 5 hrs; type: ADME, organism-based, Cavia porcellus; parameters: dose 60 mg/kg, route oral; conditions: in vivo
Outline: (§6)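 Male Hartley guinea pigs were dosed orally at 30, 60 or 100 mg/kg, with six or eight animals per cohort. The vehicle was either a suspension in 1% CMC/0.5% Tween/5 mM citrate in H₂O or a 40/10/50 PEG/EtOH/H₂O solution, depending on compound. Unbound plasma concentration was sampled at 1–12 h post-dose alongside brain, CSF and CSF Aβ₁₋₄₀.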

[16] = Ratio of unbound drug level in brain to plasma in Hartley guinea pig at 60 mg/kg, po measured at 5 hrs; type: ADME, organism-based, Cavia porcellus; parameters: dose 60 mg/kg, route oral; conditions: brain and plasma (unbound), read-out: K(p,uu,brain); outline: as §5
[17] = Unbound plasma concentration in Hartley guinea pig at 60 mg/kg, po measured at 3 hrs; type: ADME, organism-based, Cavia porcellus; parameters: dose 60 mg/kg, route oral; conditions: in vivo; outline: as §6

| Drug uptake(free) (Brain [1]) [nM] | CLhep predicted at 1 µM [2] [mL/min/kg] | Cp(f) (Plasma [4]) [nM] | Cp(f) (Plasma [5]) [nM] | Drug uptake(free) (Brain [6]) [nM] | Kp uu at 1 h [7] | CLH (Mus musculus) [mL/min/kg] | bioavailability [8] [%] | Kp uu at 4 h [9] | SMILES | other results |
| --- | --- | --- | --- | --- | --- | --- | --- | --- | --- | --- |
| 2.5 | 57 | 3.7 | 9.5 | 7.2 | 0.76 | 48 | 43 | 0.68 | C[C@]12CCOC[C@@H]1[C@]1(COC(N)=N1)c1cc(-c3cc(F)cc(Cl)c3)ccc1O2 | pKa [3]: 6.7 |
| – | – | – | – | – | – | – | – | – | CN1C(=O)[C@]2(N=C1N)c1cc(-c3cccc(C#N)c3)ccc1O[C@H]1CCOC[C@@H]12 | Drug uptake(free) [10]: 6.7 nM; concentration at 5 h [11]: 40 nM; concentration at 3 h [12]: 90 nM; Drug uptake(free) [13]: 12 nM; Kp uu at 3 h [14]: 0.046; Cp(f) [15]: 79 nM; Kp uu at 5 h [16]: 0.085; Cp(f) [17]: 260 nM |
| – | 65 | – | – | – | – | – | – | – | C[C@]12CCOC[C@@H]1[C@]1(COC(N)=N1)c1cc(-c3cncc(Cl)c3)c(F)cc1O2 (racemic) | – |
| – | 84 | – | – | – | – | – | – | – | C[C@]12CCOC[C@@H]1[C@]1(COC(N)=N1)c1cc(-c3cccnc3F)c(F)cc1O2 (racemic) | – |
| 5.8 | 60 | 120 | 220 | 18 | 0.082 | 34 | 76 | 0.048 | C[C@]12CCOC[C@@H]1[C@]1(COC(N)=N1)c1cc(-c3cncc(Cl)c3)ccc1O2 (racemic) | – |
| – | 61 | – | – | – | – | – | – | – | C[C@]12CCOC[C@@H]1[C@]1(COC(N)=N1)c1cc(-c3cccnc3F)ccc1O2 (racemic) | – |
| < 0.75 | 51 | 63 | 260 | 7.1 | 0.027 | 72 | 75 | < 0.012 | C[C@H]1OCC[C@H]2Oc3ccc(-c4cccnc4F)cc3[C@]3(N=C(N)N(C)C3=O)[C@H]12 (racemic) | – |
| – | – | – | – | – | – | – | – | – | C[C@H]1OCC[C@H]2Oc3ccc(-c4cccnc4F)cc3[C@@]3(COC(N)=N3)[C@H]12 (racemic) | pKa [3]: 6.4 |
| 3.7 | 55 | 25 | 53 | 1.9 | 0.036 | 51 | 15 | 0.15 | CN1C(=O)[C@]2(N=C1N)c1cc(-c3cccnc3F)ccc1O[C@H]1CCOC[C@@]12C (racemic) | – |
| – | – | – | – | – | – | – | – | – | C[C@@]12COCC[C@H]1Oc1ccc(-c3cccnc3F)cc1[C@@]21COC(N)=N1 (racemic) | pKa [3]: 6.4 |
| – | 21 | – | – | – | – | – | – | – | CN1C(=O)[C@]2(N=C1N)c1cc(-c3cccc(OC(F)F)c3)c(F)cc1O[C@H]1CCOC[C@@H]12 (racemic) | – |
| – | 40 | – | – | – | – | – | – | – | CN1C(=O)[C@]2(N=C1N)c1cc(-c3cccnc3F)c(F)cc1O[C@H]1CCOC[C@@H]12 (racemic) | – |
| < 2.3 | 45 | 17 | 160 | 4.4 | 0.028 | 140 | 38 | < 0.14 | CN1C(=O)[C@]2(N=C1N)c1cc(-c3cncc(F)c3)ccc1O[C@H]1CCOC[C@@H]12 (racemic) | – |
| < 0.8 | 54 | 7.5 | 26 | 1 | 0.038 | 110 | 19 | < 0.11 | CN1C(=O)[C@]2(N=C1N)c1cc(-c3cncc(Cl)c3)ccc1O[C@H]1CCOC[C@@H]12 (racemic) | – |
| 4.3 | 17 | 170 | 210 | 3 | 0.014 | 35 | 103 | 0.025 | CN1C(=O)[C@]2(N=C1N)c1cc(-c3cccc(C#N)c3)ccc1O[C@H]1CCOC[C@@H]12 (racemic) | – |
| 0.49 | 32 | 17 | 8.7 | 0.28 | 0.032 | 22 | 67 | 0.029 | CN1C(=O)[C@]2(N=C1N)c1cc(-c3cc(F)cc(Cl)c3)ccc1O[C@H]1CCOC[C@@H]12 (racemic) | – |
| 8.4 | 46 | 75 | 320 | 11 | – | 70 | – | – | CN1C(=O)[C@]2(N=C1N)c1cc(-c3cccnc3F)ccc1O[C@H]1CCOC[C@@H]12 (racemic) | K(p,uu,brain) ([7]; mouse, 1 h): 0.034; K(p,uu,brain) ([9]; mouse, 4 h): 0.11 |
